Among all 2,500 compounds or so, about 460 (18%) were called active.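 How the source made its calls: active means mean activation above a cutoff of low control average plus 3 SD from the earlier screen (cut at about 12% in these data); inactive means the rest.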 A selection follows.

This assay is described as follows: compound fluorescence interference without thin filaments, confirmation, artefact control for cardiac RTF calcium sensitizer project, biochemical (AID 504382). As to conditions: IANBD fluorescence interference counterscreen, buffer, EC20 Ca2+; at 7.2 µM; stronger effect = higher value; scaled: EC20 calcium 0, EC100 calcium 100. In a few lines: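 timing = compound incubation 15 min at 25 °C before fluorescence reading | technique = fluorescence at 480 nm excitation, 540 nm emission | evaluation = interference relative to controls | replication = triplicate wells per compound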
On the technique in general: The purpose of a counterscreen is to sort out artefacts and off-target activity.
Consider `CCNc1nc(SCC(N)=O)nc2sc3c(c12)CCN(C)C3`, for which the fluorescence artifact activation is 0.22% (inactive).

For `CC(=O)N(C(C)=O)N1C(=O)c2cccc3c(N4CCOCC4)ccc(c23)C1=O`, the fluorescence artifact activation is 0.01% (inactive).

For `CC1CC1c1ccc(/C=C(\C#N)C(=O)Nc2ccc(Cl)cc2Cl)o1` (stereo not drawn), the fluorescence artifact activation is 5.23% (inactive). Regarding `O=C(Nc1ccc(Cl)cn1)C1CCN(S(=O)(=O)c2cccs2)CC1`, the fluorescence artifact activation is 74.6% (active).

On to `Cc1cccc(OCc2nn[nH]n2)c1C`, for which the fluorescence artifact activation is 1.02% (inactive). For `COc1cccc(CNC(=O)CCC(=O)N2CC(C)Oc3ccccc32)c1OC` (stereo not drawn), the fluorescence artifact activation is 0.11% (inactive). For `OCCc1c[nH]c2ccccc12` the value was 0.07% (inactive); for `O=C(Cc1nc2ccccc2[nH]c1=O)c1ccccc1`, 0.01% (inactive). With `O=C(NC(=S)Nc1ccc2oc(=O)ccc2c1)c1ccco1`, the fluorescence artifact activation is 33.8% (active). Take `CN1CC=C2C(C#N)=C(N)C(C#N)(C#N)[C@H](c3cccs3)[C@H]2C1`: the fluorescence artifact activation is 0.05% (inactive). In the case of `CC(OC(=O)/C(C#N)=C/c1ccc(N(C)C)cc1)C(=O)N(C)Cc1ccccc1` (stereo not drawn), the fluorescence artifact activation is 4.84% (inactive).

Regarding `Cc1cccc(NC(=O)CSc2nnc(CSc3nc(C)cc(C)n3)n2Cc2ccco2)c1`, the fluorescence artifact activation is 1.92% (inactive). As for `Cc1c2ccccc2nc2c(F)c(NCCO)c(F)c(F)c12`, the fluorescence artifact activation was 42.9% (active). As to `Cc1cc(Cn2nc(C(=O)NCC3CC3)cc2-c2ccccc2)on1`, the fluorescence artifact activation was 0.04% (inactive). As for `Cc1ccc(N2CN(Cc3cccnc3)CNC2=S)cc1`, the fluorescence artifact activation is 0.4% (inactive).

Take `Cc1ccc(Cl)c2c(N=Nc3ccccc3)c(O)[nH]c12`: the fluorescence artifact activation is 0.17% (inactive).

Take `CCN1CCN(Cc2c(O)ccc3c2O/C(=C\C=C\c2ccccc2)C3=O)CC1`: the fluorescence artifact activation is 20.6% (active).

As to `CC(=O)N1C(=O)C(=C2C=C(C)OC(C)=C2)c2ccccc21`, the fluorescence artifact activation is 21.3% (active). As for `CC(=O)Oc1ccc(N2C(=O)C3C(C2=O)C(C(=O)c2ccc(Cl)cc2)N2CCCC32)cc1` (stereo not drawn), the fluorescence artifact activation is 12.2% (active). Regarding `CCN(CC)c1ccc(/C=C2\C(=N)N3N=C(CC(=O)N4CCOCC4)SC3=NC2=O)cc1`, the fluorescence artifact activation is 0.25% (inactive). Next, `CCCN1C(=O)S/C(=C/c2ccc(N3CCOCC3)o2)C1=O`: 31.7% (active); `COc1cc(/C=C/c2sc3ccccc3[n+]2CCCS(=O)(=O)[O-])ccc1O`: 1.3% (inactive); `Cc1ccc(NC(=O)C(OC(=O)c2ccc(F)cc2)c2ccccc2)cc1Cl` (stereo not drawn): -0.03% (inactive).

`O=C([O-])c1ccccc1-[n+]1c(-c2ccccc2)cc(-c2ccccc2)cc1-c1ccccc1`: the fluorescence artifact activation is 0% (inactive). For `Cc1ccc(C(=O)N2C(=O)C(c3ccccc3)Oc3ccccc32)cc1` (stereo not drawn) the value was 0.42% (inactive); for `O=C(COC(=O)C1CCCCC1)Nc1ccc([N+](=O)[O-])cc1`, 28.8% (active); for `COC(=O)c1ccc(S(=O)(=O)N2CCC(O)CC2)n1C`, 4.73% (inactive). Turning to `CC(=O)OCC[N+](C)(C)C`, the fluorescence artifact activation was 13.6% (active). On to `C/C(=N\NC(=O)c1cc2c(s1)CCC(C)C2)c1ccc[nH]1` (stereo not drawn), for which the fluorescence artifact activation was 0.04% (inactive). Next, `Cc1ccc(-c2ccc(CO)o2)cc1N`: 28.2% (active); `CCCCN1C(=O)/C(=C/C=C2\SCCN2C)SC1=S`: 0% (inactive). For `CC(C)C12CN(C(=O)c3ccccc3[N+](=O)[O-])CC(C(C)C)(CN(C(=O)c3ccccc3[N+](=O)[O-])C1)C2=O`, the fluorescence artifact activation was 0.02% (inactive). In the case of `CCOc1ccc(C2OC34CCCCC3C(C#N)(C#N)C2(C#N)C(=N)O4)cc1OC` (stereo not drawn), the fluorescence artifact activation is 0.1% (inactive).

Consider `Cc1ccc2c(CN3CCCc4ccccc43)cc(=O)oc2c1C`, for which the fluorescence artifact activation was -0.04% (inactive). As for `CCC(CC)C(=O)c1c[nH]c(C(=O)N2CCN(c3ccccc3F)CC2)c1`, the fluorescence artifact activation was 17% (active).

Turning to `Cc1c(Cl)c([N+](=O)[O-])nn1CC(=O)N1CCN(C23CC4CC(CC(C4)C2)C3)CC1`, the fluorescence artifact activation was 0.69% (inactive). Consider `CC(C)(Cc1cccc(CC(C)(C)C(=O)O)c1)C(=O)O`, for which the fluorescence artifact activation is 0.07% (inactive). With `O=C(OCCN1CCCCC1)c1ccccc1Br`, the fluorescence artifact activation was -0.03% (inactive). For the compound `CN(N=Nc1ccc([N+](=O)[O-])cc1)c1ccccc1`, the fluorescence artifact activation was 7.25% (inactive). Take `CCC(=O)N1CCN(c2nc(C)nc3sc(C)c(C)c23)CC1`: the fluorescence artifact activation is 0.08% (inactive). As to `CN(C)C(=O)CN1C(=O)C2CCCCN2C(=O)c2ccccc21` (stereo not drawn), the fluorescence artifact activation is 0.04% (inactive).

As to `CCOC(=O)C(CCCCCCC(NC(C)=O)(C(=O)OCC)C(=O)OCC)(NC(C)=O)C(=O)OCC`, the fluorescence artifact activation was -0.02% (inactive).

Turning to `COc1ccc(CNS(=O)(=O)c2cc(-c3cc(C)no3)ccc2OC)cc1OC`, the fluorescence artifact activation is 2.41% (inactive). As to `Cc1cc(C)c(OCCOCCN2CCNCC2)c(C)c1`, the fluorescence artifact activation is 0.06% (inactive).

As for `COc1ccc(NC(=O)CSc2ccc3c4c(cccc24)C(=O)c2ccccc2-3)cc1`, the fluorescence artifact activation was 0.08% (inactive). Take `Cc1cc(C)n2nc(SCC(=O)N(C)Cc3ccccc3)nc2n1`: the fluorescence artifact activation was -0.05% (inactive). In the case of `CCNC(=S)NNC(=O)CCn1cc(C)cn1`, the fluorescence artifact activation was -0.01% (inactive).

In the case of `Cc1cc(C)n2nc3nc4c(cc3c2n1)CCCC4`, the fluorescence artifact activation is 28.7% (active). Turning to `O=C(O)CSc1ncnc2scc(-c3ccc(Br)cc3)c12`, the fluorescence artifact activation was 0.71% (inactive). Turning to `CSCCC(NC(=O)c1ccc(Cl)cc1)C(=O)OCC(=O)c1ccc[nH]1` (stereo not drawn), the fluorescence artifact activation was 0.05% (inactive). Regarding `COc1ccc(/C=N/NC(=O)c2cccnc2)cc1CN1CCOCC1`, the fluorescence artifact activation is 6.25% (inactive). For `O=C(NCC1CC1)c1cccc2c1C(=O)c1ccc(N3CCCC3)cc1S2(=O)=O` the value was 69.4% (active). For the compound `Fc1ccc(CNCc2ccc(Br)cc2)cc1`, the fluorescence artifact activation is 0.02% (inactive). Take `O=C(O)c1ccc(-n2c(/C=C/c3cccc([N+](=O)[O-])c3)nc3ccccc3c2=O)cc1`: the fluorescence artifact activation was 0.47% (inactive).

On to `CN1CCS/C1=C/C=C1/SC(=S)N(Cc2ccccc2)C1=O`, for which the fluorescence artifact activation is -0.03% (inactive). For `Cc1ccc(N=Cc2sc(O)c3ccccc23)c(C)c1`, the fluorescence artifact activation is 0.06% (inactive).

Consider `CCCn1c(N2CCN(CC(=O)c3c[nH]c4ccccc34)CC2)nc2c1c(=O)[nH]c(=O)n2C`, for which the fluorescence artifact activation was 0.12% (inactive). For `CCOC(=O)/C(=C/C=C1\Sc2cc(OCC)c(OCC)cc2N1CC)C(C)=O` the value was 5.45% (inactive); for `O=C(NCC1CCCO1)c1c(O)nc2sccn2c1=O` (stereo not drawn), 1.06% (inactive). For `CCOC(=O)/C(=N\Nc1ccc(C(C)=O)cc1)c1csc(Nc2ccccc2)n1` the value was -0.08% (inactive). Regarding `O=C1NCCN1c1ncc([N+](=O)[O-])s1`, the fluorescence artifact activation is 4.21% (inactive). Regarding `CCCNC(=O)c1ccc(N2CCC3(CC2)CC(c2cccc(Br)c2)=NO3)c(NC(=O)c2cccc(C)c2)c1`, the fluorescence artifact activation was 3.63% (inactive).

For the compound `Cc1ccc(/C=C/C(=O)Nc2cccc3cccnc23)o1`, the fluorescence artifact activation was 4.18% (inactive). As to `COc1ccc2nc(-c3ccccn3)[nH]c2c1`, the fluorescence artifact activation was 20.2% (active). For `CCN(CC)c1ccc(/C=N/OCC(=O)Nc2cccc(C)c2)cc1` the value was 0.61% (inactive); for `O=C(C1=NN(c2ccccc2)C2C(=O)N(c3ccccc3Cl)C(=O)C12)c1ccccc1` (stereo not drawn), 1.06% (inactive); for `CC(CC(=O)N1CCc2ccccc21)n1cccn1` (stereo not drawn), 0.19% (inactive). Regarding `COc1ccc2cc(CN(CC3CCCO3)C(=S)NCc3ccco3)c(=O)[nH]c2c1` (stereo not drawn), the fluorescence artifact activation is 0.1% (inactive). Consider `CCCCNc1ccc2c3c(cccc13)C(=O)N(CCCC)C2=O`, for which the fluorescence artifact activation was -0.02% (inactive). For `CCN1CC=C2C(C#N)=C(N)C(C#N)(C#N)[C@H](c3ccoc3)[C@H]2C1`, the fluorescence artifact activation was 0.03% (inactive). For `C[n+]1ccc(/C=C/c2c[nH]c3ccccc23)cc1` the value was 57.3% (active); for `N#C/C(=C\c1ccc(N2CCCCC2)o1)C(N)=O`, 2.99% (inactive). As to `Cc1cc(C)n(CC(O)COc2ccccc2)n1` (stereo not drawn), the fluorescence artifact activation was 0.59% (inactive).

On to `O=C(Cc1ccccc1)Nn1c(O)c(/C=C2\C=Nc3ccccc32)sc1=S`, for which the fluorescence artifact activation is 29.4% (active).

Consider `CCCCCCSc1ccc([C@@H]2[C@H]3C(=O)N(CC)C(=O)[C@H]3[C@]3(C(=O)OC)CCCCN23)cc1OC`, for which the fluorescence artifact activation was -0.04% (inactive).

`COc1ccc(-n2c(C)cc(/C=C3\SC(=S)N(Cc4ccco4)C3=O)c2C)cc1`: the fluorescence artifact activation was 91.9% (active). Next, `CCC1Oc2ccc(C)cc2N(CC(=O)NCc2cccs2)C1=O` (stereo not drawn): -0.08% (inactive); `Cc1c(/C=N/O)c2ccccn2c1C=O`: 0.97% (inactive).

Consider `N#Cc1ccccc1NC(=O)CNc1ccc(Cl)c(C(F)(F)F)c1`, for which the fluorescence artifact activation is 1.46% (inactive). For the compound `O=C(Nc1cnn(Cc2c(Cl)cccc2Cl)c1)C(c1ccccc1)c1ccccc1`, the fluorescence artifact activation is -0.07% (inactive).

Regarding `Cc1cc(C)n2nc(C(=O)N3CCCC(Nc4ccc(C(C)C)cc4)C3)cc2n1` (stereo not drawn), the fluorescence artifact activation is 2.67% (inactive). On to `COc1ccc(NC(=O)c2cc(C)on2)cc1OC`, for which the fluorescence artifact activation was 0.84% (inactive). Regarding `COC1=CC2(O)CCCC2=CC1=O` (stereo not drawn), the fluorescence artifact activation is 0.15% (inactive). Next, `CC(=O)Nc1sc2c(c1-c1nc3ccccc3s1)CN(C(C)C)CC2`: -0.08% (inactive); `CCN(CC)c1ccc(/C=C2/SC(=O)N(C(C)C)C2=O)o1`: 8.25% (inactive). For `COCCN1C(=O)/C(=C/c2ccc(N3CCCC3)cc2C)SC1=S`, the fluorescence artifact activation is 0.17% (inactive). Regarding `CN1C/C(=C\c2ccc(N3CCOCC3)cc2)C(=O)/C(=C/c2ccc(N3CCOCC3)cc2)C1`, the fluorescence artifact activation is 0.12% (inactive). With `CC(=NNC(=O)c1ccncc1)c1ccc2ccccc2c1O`, the fluorescence artifact activation was 0.08% (inactive). For `Cc1cc(-c2ccccc2C(=O)NC2CCCCC2)on1`, the fluorescence artifact activation is 0.27% (inactive).

Take `CCC1C/C(=C\c2cc(OC)c(OC)cc2OC)C(=O)/C(=C/c2cc(OC)c(OC)cc2OC)C1` (stereo not drawn): the fluorescence artifact activation is 5.41% (inactive). Next, `CN(C)CCN(C)Cc1c2ccccc2c(CN(C)CCN(C)C)c2ccccc12`: 8.32% (inactive); `O=C(O)c1cc(-c2ccc(/C=C3/SC(=S)N(Cc4ccccc4)C3=O)o2)ccc1Cl`: 0.02% (inactive); `CC(/C=N/Nc1ccc2nncn2n1)=C\c1ccccc1`: 12.9% (active).
